Assay outcomes (PubChem BioAssay)
This is a sample that favours compounds with a hit; in the whole collection about 2.9% have one here.
TRPC4 agonist – opens the mouse TRPC4 cation channel. Q9QUQ5. HEK293 TRPC4beta/mu-opioid, Fluo4 calcium fluorescence; hits give high values. B-score at 10 µM. 310,000 tested, 0.49% active;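 active = B-score above 5 SD of library B-scores, and initial fluorescence ratio not above library mean plus 5 SD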;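 note: positive B-score marks a calcium rise read as TRPC4 activation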
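Assay system: HEK293 cells stably co-expressing mouse TRPC4beta and mu-opioid receptor / Timing: Fluo4 dye loading 45 min at room temperature, 110 s recording / Signal: Fluo4 calcium-sensitive dye fluorescence, kinetic, 1 Hz baseline / Read-out: integrated baseline-normalised fluorescence ratio, converted to per-well B score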
TRPC6 act – activators of mouse TRPC6 channel; Q61143; HEK293-TRPC6 membrane potential dye fluorescence; hits give high values; B-score at 10 µM; 310,000 tested, 0.13% active;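 active = B-score of the integrated fluorescence ratio above library mean plus 3 SD, and starting fluorescence ratio within library mean plus 5 SD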;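 note: higher score means more depolarization so channel activation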
TRPC6 inhibitor – mouse TRPC6 channel inhibition | Q61143 | HEK293-TRPC6, membrane potential dye, ACh-evoked depolarization; hits give low values | B-score at 10 µM | 310,000 tested, 1.1% active | AID 2553;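 active = B-score under library mean minus 3 SD, initial fluorescence not abnormally high, positive integrated signal ratio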;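 note: B-score derived from integrated fluorescence ratio over the kinetic read; more negative B-score means stronger inhibition of depolarization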
Kir21 block – blocks the mouse Kir2.1 inward-rectifier potassium channel; 310,000 tested, 0.85% active; P35561; B-score at 10 µM; HEK293-Kir2.1, FluxOR thallium flux fluorescence; hits give low values; AID 1672;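 active = fluorescence ratio B-score at or below minus 3 SD of library scores, with starting-brightness B-score within 2 SD, cut at about -4.2 in these data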;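 note: channel flux triggered by added potassium and thallium sulfate stimulus; B-score of peak minus minimum fluorescence over baseline after thallium stimulus; more negative B-score means stronger Kir2.1 block with less thallium influx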
Target sequence (P35561 whole entry, looked up): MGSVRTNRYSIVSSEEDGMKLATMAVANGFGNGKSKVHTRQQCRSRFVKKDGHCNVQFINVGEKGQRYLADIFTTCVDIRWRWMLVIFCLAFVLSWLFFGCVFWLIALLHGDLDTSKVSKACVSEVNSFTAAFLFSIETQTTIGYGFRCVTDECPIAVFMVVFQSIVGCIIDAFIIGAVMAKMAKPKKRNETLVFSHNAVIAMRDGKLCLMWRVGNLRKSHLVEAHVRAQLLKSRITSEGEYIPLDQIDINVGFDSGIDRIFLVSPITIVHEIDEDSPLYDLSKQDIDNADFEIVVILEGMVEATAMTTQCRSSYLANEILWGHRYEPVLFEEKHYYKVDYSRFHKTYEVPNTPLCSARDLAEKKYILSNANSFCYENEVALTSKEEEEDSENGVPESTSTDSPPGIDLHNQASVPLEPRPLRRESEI
TRPC4 inh – inhibitors of mouse TRPC4 channel. HEK293 TRPC4beta/mu-opioid, DAMGO-evoked Fluo4 calcium flux; hits give low values. B-score at 10 µM. Q9QUQ5. AID 2247. 300,000 tested, 0.39% active;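 active = B-score over 3 SD under the library average, no early fluorescence shift, positive overall ratio signal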
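Assay system: HEK293 cells with stable TRPC4beta plus mu-opioid receptor expression. Dosing: single dose. Measured by: Fluo4 Ca2+ flux fluorescence. Also added: DAMGO in two steps, submaximal then maximal. Read-out: B score from integrated Fluo4 fluorescence ratio.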
TRPC4 potent – TRPC4 (mouse) allosteric potentiation; Q9QUQ5; HEK293 TRPC4beta/mu-opioid, DAMGO EC20, Fluo-4 Ca2+ flux; hits give high values; B-score at 10 µM; 310,000 tested, 0.42% active;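 active = B-score of calcium response area above 5 SD of library B-scores, with initial fluorescence ratio within 5 SD of library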;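 note: B-score of integrated fluorescence ratio over time as area under calcium response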
hERG ctr – counter-screen for Kir2.1 inhibitors: effect on human hERG; shares compounds with Kir21 block; AID 2236; 320 tested, 20% active; hERG-expressing cells, thallium flux; inhibition, % at 10 µM;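 note: host cells are CHO cells stably expressing hERG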
KCNK9 spec – human KCNK9 off-target activity of Kir2.1 blockers | shares compounds with Kir21 block | inhibition, % at 10 µM | 320 tested, 5% active | KCNK9-expressing cells, ion flux inhibition | AID 2329
Kir2-1 patch inh – inhibitors of mouse Kir2.1 potassium channel; shares compounds with Kir21 block; Kir2.1 cells, automated patch-clamp current inhibition; inhibition, % at 25 µM; 320 tested, 71% active
An asterisk follows results filed as active; i = inactive; . = no result shown. Unless noted, the rule behind the calls is not given here.

SMILES	TRPC4 agonist	TRPC6 act	TRPC6 inhibitor	Kir21 block	TRPC4 inh	TRPC4 potent	hERG ctr	KCNK9 spec	Kir2-1 patch inh
COc1cc(CNCc2ccccn2)ccc1OCc1ccc(Cl)cc1Cl	i	i	i	-5.96*	i	i	65.0%*	i	33.8%*
Cc1cc(C)n(CCC(=O)Nc2cccc(F)c2)n1	i	i	i	0.23	i	i	.	.	.
Cc1ccc(N2C(=O)CC(N3CCN(C4CCc5ccccc5C4)CC3)C2=O)cc1 (stereo not drawn)	i	i	i	-1.36	i	i	.	.	.
COc1cc(CNCc2ccc(Br)cc2)cc(OC)c1	i	i	i	-7.55*	i	i	i	i	71.7%*
COC(=O)CSc1nc(C(C)C)nc2ccccc12	i	i	i	-2.69	i	i	.	.	.
Cc1ccc([N+](=O)[O-])cc1S(=O)(=O)NCC1COc2ccccc2O1 (stereo not drawn)	i	i	i	-6.41*	i	i	i	36.0%*	11.0%*
Cc1cc(OCC(O)CN2CCc3ccccc3C2)cc(C(C)C)c1 (stereo not drawn)	i	i	i	-13.1*	i	i	58.0%*	i	6.0%*
CC(C)N(C(=O)CN1CCC(c2nc3ccccc3[nH]2)CC1)C(C)C	i	i	i	0.22	i	i	.	.	.
CCc1cc(-c2n[nH]c(C)c2-c2nc(C)cs2)c(O)cc1OC	i	i	i	-11.2*	i	i	i	i	6.3%*
O=C(NCCCN1CCOCC1)c1ccc(CSc2ccc(Cl)cc2)cc1	i	i	i	-7.83*	i	i	46.0%*	i	20.7%*
C=CCC(C)(NCc1ccccc1)c1ccccc1 (stereo not drawn)	i	i	i	-2.7	i	i	.	.	.
O=C(CCN1CCCC1)Nc1ccc(Br)cc1	i	i	i	1.37	i	i	.	.	.
CCN(Cc1ccccc1)S(=O)(=O)c1ccc2c(c1)NC(=O)CS2	i	i	i	-5.75*	i	i	i	i	i
CCNCc1cc(Cl)c(OCc2ccccc2)c(OCC)c1	i	i	i	-7.03*	i	i	i	i	47.0%*
CC(Oc1ccc2c(-c3ccccc3)cc(=O)oc2c1)C(=O)NCC(O)c1ccccc1 (stereo not drawn)	i	i	i	0.7	i	i	.	.	.
CSCc1ccc(C(=O)N2CCCC(Nc3ccc(F)cc3)C2)o1 (stereo not drawn)	i	i	i	-5.72*	i	i	i	i	28.7%*
Cc1ccsc1/C=N/NC(=O)c1nnn(-c2nonc2N)c1CN(C)c1ccccc1	i	i	i	0.11	i	i	.	.	.
COCc1c(C(=O)NC(C)c2ccc(S(N)(=O)=O)cc2)oc2ccccc12 (stereo not drawn)	i	i	i	0.81	i	i	.	.	.
O/N=C/Cc1[nH]c2ccccc2c1-c1ccccc1	i	i	i	0.34	-5*	i	.	.	.
OC(COc1ccc2ccccc2c1Br)Cn1ccnc1 (stereo not drawn)	i	i	i	-1.66	i	i	.	.	.
O=C(COc1ccc2c3c(c(=O)oc2c1)CCCC3)N[C@@H](Cc1ccccc1)C(=O)O	i	i	i	0.3	i	i	.	.	.
Cc1c(Br)cc(C(=O)OC2CCN(C)CC2)c(C)c1C	i	i	i	-10.1*	i	i	i	i	45.4%*
CCn1cc(C(=O)NCCc2ccccc2)c(=O)c2cc(S(=O)(=O)N(C)C)ccc21	i	i	i	3.53	i	i	i	i	i
c1cc(CN2CCCCC2)cc(OCCCNc2nc3ccccc3s2)c1	i	i	i	-7.3*	i	i	i	i	48.2%*
CC1=NN(Cc2ccccc2)C(=O)C1C(c1ccc(Cl)cc1)C(C#N)C#N (stereo not drawn)	i	i	i	-5.53*	i	i	.	.	.
SMILES	TRPC4 agonist	TRPC6 act	TRPC6 inhibitor	Kir21 block	TRPC4 inh	TRPC4 potent	hERG ctr	KCNK9 spec	Kir2-1 patch inh
COC(=O)c1cccc(Nc2ncnc3ccc(C)cc23)c1	i	i	i	-0.01	i	i	.	.	.
Cn1c(-c2ccc(F)cc2)cnc1NCc1ccc(F)cc1	i	i	i	-10.2*	-6*	i	i	i	59.9%*
CCCc1ccccc1OCCNS(=O)(=O)c1cc2c(cc1C)OCC(=O)N2	i	i	i	-6.51*	i	i	i	i	i
O=C(Oc1ccc(C(=S)N2CCOCC2)cc1)c1ccccc1F	i	i	i	-7.6*	i	i	i	i	i
CN(C)CCCn1c(=S)[nH]c2ccccc2c1=O	i	i	i	-0.55	i	i	.	.	.
FC(F)Sc1ccc(-n2c(-c3ccc(Cl)cc3)c[n+]3c2CCC3)cc1	i	i	i	-0.86	i	i	.	.	.
CC(=O)c1ccc(OCC(O)CN2CCc3ccccc3C2)cc1 (stereo not drawn)	i	i	i	-0.15	i	i	.	.	.
COc1ccc(C(c2nnnn2C(C)C)N2CCN(C(=O)c3ccco3)CC2)cc1 (stereo not drawn)	i	i	i	-0.63	i	i	.	.	.
CCn1c(=O)c2cc(C(=O)N(C)c3ccc(OC)cc3OC)sc2c2ccccc21	i	i	i	0.69	i	i	.	.	.
CC1=NN(C(N)=S)C(=O)C1N=Nc1ccccc1 (stereo not drawn)	i	i	i	-0.92	.	i	.	.	.
O=C(Oc1cccc(OC(=O)c2ccco2)c1)c1ccco1	i	i	i	-5.72*	i	i	i	i	i
CC(=O)Nc1c(-c2ccccc2)c2cc(Br)ccc2[nH]c1=O	i	i	i	1.03	i	i	.	.	.
S=C(NCC1CCCO1)N1CCN(c2nc(-c3ccc(Cl)cc3)cs2)CC1 (stereo not drawn)	i	i	i	1.34	i	i	i	i	i
O=C(O)CCc1ccccc1OC(=O)c1ccccc1	i	i	i	-0.61	i	i	.	.	.
CCOC(=O)c1c(NC(=O)CSc2nnc(C)c(=O)[nH]2)sc2c1CCCC2	i	i	i	0.14	i	i	.	.	.
